GRK2 inh: inhibitors of human GRK2 displacing RNA aptamer | bead flow cytometry, FAM-aptamer displacement from GRK2 | 330,000 compounds, 0.59% hits | P25098 | inhibition of aptamer binding, % at 10 µM;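 active means inhibition of aptamer binding above 40%, roughly 3 SD of noise, on plates passing a quality check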;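 further: median bead fluorescence of bound FAM aptamer so fluorescent compounds give negative values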
Arr AP2 block: blocks beta-arrestin peptide binding to AP2 adaptin; FITC-arrestin peptide / GST-AP2 beads, flow cytometry; AP2 beta2 appendage carries R879A mutation; inhibition, % at 10 µM; 340,000 compounds, 0.31% hits;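 active means inhibition above a set limit, near 3 SD of compounds lacking own fluorescence, cut at about 54% in these data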
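test system = AP2 appendage R879A on GSH beads | buffer or medium = PBS plus Tween 20 (0.05%) and BSA (0.1%) | incubation = 12 min plus 1 h, RT | detection = bead flow cytometry, FITC channel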
TAG inh: inhibitors of triacylglycerol accumulation; inhibition, % at 12.5 µM; 230,000 compounds, 0.66% hits; AID 651582; H9c2 cells, Nile Red lipid (TAG) fluorescence; cells loaded with 200 µM oleic acid;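 active means pattern-corrected inhibition of lipid staining of at least 50% with the nuclear-stain viability signal not falling by more than 50%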
Hep lipid drop: hepatic lipid droplet formation modulation; 240,000 compounds, 0.4% hits; inhibition, % at 6.5 µM; AML12 mouse hepatocytes, oleate lipid droplets, BODIPY imaging;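 active means lipid droplet intensity inhibited by at least 50%, with more than 500 cells counted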
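Assay system: AML12 mouse liver cells | Compound: 6.5 µM single-point dosing | Schedule: Overnight exposure | Technique: Fluorescence imaging, 20x objective, two fields per well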
NTR1 agonist: NTR1 (human) agonism | AID 493036 | activation, % at 20 µM | 330,000 compounds, 0.17% hits | NTR1-U2OS beta-arrestin-GFP spot imaging, agonist mode | P30989;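 active means activation at or above 40% of the spot to cytoplasm intensity ratio, with at least 20 cells analyzed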
Beta2AR agonist: human beta-2 adrenergic receptor agonism by FAP; P07550; Am2.2-beta2AR cells, FAP receptor internalization, flow cytometry; response, % (no concentration beside the values); 340,000 compounds, 0.43% hits; AID 504454;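 active means response above a set limit, near 3 SD of response in nonfluorescent compounds, cut at about 42% in these data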
Target sequence (P07550 whole entry, looked up): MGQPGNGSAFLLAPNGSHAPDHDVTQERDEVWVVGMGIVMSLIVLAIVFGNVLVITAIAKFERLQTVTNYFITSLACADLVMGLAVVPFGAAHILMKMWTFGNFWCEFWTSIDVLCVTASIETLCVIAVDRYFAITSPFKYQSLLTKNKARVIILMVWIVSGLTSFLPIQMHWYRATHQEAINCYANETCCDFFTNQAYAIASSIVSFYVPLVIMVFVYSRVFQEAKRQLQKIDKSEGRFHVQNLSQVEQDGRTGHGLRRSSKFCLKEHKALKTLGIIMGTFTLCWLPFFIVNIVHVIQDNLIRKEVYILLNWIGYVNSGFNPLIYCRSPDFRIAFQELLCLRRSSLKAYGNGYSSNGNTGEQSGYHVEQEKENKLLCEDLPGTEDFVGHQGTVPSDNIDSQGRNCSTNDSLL
GRK2 CP1: confirmation of human GRK2 inhibitors displacing RNA aptamer. shares compounds with GRK2 inh. bead-bound GRK2, FAM-aptamer displacement, flow cytometry. aptamer displacement, % at 10 µM. 2,000 compounds, 4% hits. AID 504451;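 active means aptamer displacement above 40%, near three times the noise of non-fluorescent compounds, on plates passing quality checks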;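 further: negative values mostly reflect intrinsic compound fluorescence rather than true enhancement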
FAM quench CP1: quenches fluorescent RNA aptamer, GRK2 hit artifact; shares compounds with GRK2 inh; Carboxyfluorescein RNA aptamer on beads, flow cytometry quenching; stronger effect = lower value; fluorescence response (% of DMSO), % at 10 µM; 2,000 tested, under 10 active; AID 504580;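 active means compounds that quench the bead-bound fluorescent RNA probe, cutting fluorescence to under half of the solvent control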;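 further: counterscreen run without GRK2 so only probe quenching by compound is measured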
A number is an active result; n = inactive; x = no result shown. Most compounds without a hit are left out; they make up all but 2% or so of the library.

SMILES	GRK2 inh	Arr AP2 block	TAG inh	Hep lipid drop	NTR1 agonist	Beta2AR agonist	GRK2 CP1	FAM quench CP1
CCn1c(C(=O)O)c(CC(=O)N(C)c2ccc(OC)cc2OC)c2ccccc21	58.0	n	x	x	n	n	n	n
O=C(CCc1n[nH]c(=O)[nH]c1=O)N1CCCCC1	n	n	n	n	n	n	n	n
COc1ccc(/C=N/Nc2nc(-c3cccc(S(=O)(=O)N4CCCC4)c3)cs2)cc1OC	n	n	x	n	n	n	x	x
Cc1noc(C)c1C(=O)N(CC(=O)Nc1ccccc1Br)Cc1ccco1	n	n	n	x	n	n	x	x
Cc1ccc2nc(Cl)c(/C=C/C(=O)c3ccco3)cc2c1	x	n	n	n	n	n	x	x
Cc1cccc(C(=O)O/N=C(\N)Cc2ccc([N+](=O)[O-])cc2)c1	n	n	x	n	n	n	x	x
CC(NS(=O)(=O)c1ccc2ccccc2c1)c1ccccn1 (configuration not stated)	n	n	n	x	n	n	x	x
COCCn1c(=O)[nH]c2cc(C(=O)Nc3ccc(OC)c(Cl)c3)ccc2c1=O	57.0	n	x	n	n	n	n	n
CCOc1ccc(OCC)c(NC(=O)CSc2nc3cccnc3n2C)c1	n	n	x	n	n	n	x	x
Cc1ccc(CNC(=O)CSc2nc3n[nH]c(C)c3c(=N)n2-c2cccc(C)c2)cc1	99.0	n	x	n	n	n	n	n
N#CC1=C2SCN(Cc3ccco3)CN2C(=O)CC1c1c(F)cccc1Cl (configuration not stated)	88.0	n	n	x	n	n	n	n
CC(C)(C)OC(=O)[C@H](Cc1ccccc1)NC(=O)c1nc[nH]c1C(=O)N1CCN(C(=O)OC(C)(C)C)CC1	n	n	n	n	n	n	x	x
Cc1ccc(C)c(NC(=O)CCN2C(=O)C3CC=CCC3C2=O)c1 (configuration not stated)	68	n	n	x	n	n	n	n
COCCNC(=O)c1c[nH]c2ccc(OC)cc2c1=O	n	n	n	x	n	n	x	x
CCN(C(=O)Cc1c(C(=O)O)n(C)c2ccccc12)c1cc(OC)ccc1OC	n	n	x	n	n	n	x	x
O=C1c2cccc(O)c2C(=O)c2c(O)cccc21	n	x	x	n	n	x	x	x
CC1(C)CC(=O)C2=C(C1)NC(Nc1nc3ccccc3o1)=NC21CCCCC1	n	n	x	x	n	n	x	x
O=c1sc2ccccc2n1Cc1ccccc1	85	n	x	n	n	n	n	n
CC1Sc2ccc(S(=O)(=O)CCC(=O)Nc3ccc(C(C)C)cc3)cc2NC1=O (configuration not stated)	n	n	x	n	n	n	x	x
Cc1cc(Cl)ccc1OCCCC(=O)N1CCN(C(=O)c2ccco2)CC1	78	n	x	x	n	n	n	n
C=CCn1c(CCNC(=O)c2cccs2)nnc1SCC(=O)Nc1cccc(C(C)=O)c1	n	n	n	n	n	n	x	x
CCOc1ccc(S(=O)(=O)N2CCN(C)CC2)cc1NC(=O)c1ccccc1F	n	n	x	n	n	n	x	x
O=S(=O)(NCc1ccc(F)cc1)c1ccc(-c2cnc(C3CC3)o2)cc1	51	n	x	n	n	n	n	n
CCOC(=O)c1ccc(NC(=O)c2ccccc2[N+](=O)[O-])cc1	n	n	x	n	n	n	x	x
O=C(Oc1cccc2c(O)cccc12)c1ccccc1	42	n	n	n	n	n	n	n
CCCn1c(=O)c2c(nc3n2CCCN3CCc2ccc(OC)c(OC)c2)n(C)c1=O	n	n	x	n	n	n	x	x
Cc1csc(NC(=O)C2CCCCN2S(=O)(=O)c2ccccc2)n1 (configuration not stated)	95.0	n	n	n	n	n	n	n
Cc1ccc(C(=O)NCCNS(=O)(=O)c2ccccc2)cn1	n	n	x	n	n	n	x	x
N=C1/C(=C/c2ccco2)C(=O)N=C2SC(CC(=O)N3CCCC3)=NN12	46	n	x	n	n	n	n	n
